# Data reported in ChEMBL document CHEMBL4627320, “Discovery of CRBN E3 Ligase Modulator CC-92480 for the Treatment of Relapsed and Refractory Multiple Myeloma” (J Med Chem, 2020).
# Calls of active or inactive are those of the source. The rule behind the calls is not given here.
# Columns and labels:
# [1] = molecular target: Protein cereblon/Zinc finger protein Aiolos (Homo sapiens, UniProt Q96SW2+Q9UKT9); assay: Induction of CRBN-mediated pLOC-ePL-tagged aiolos (unknown origin) degradation in human DF15 cells assessed as minimum protein remaining incubated for 4 hrs by luminescence based beta-galactosidase enzyme fragmentation complementation assay; assay type: cell-based
# [2] = molecular target: Protein cereblon/Eukaryotic peptide chain release factor GTP-binding subunit ERF3A (Homo sapiens, UniProt P15170+Q96SW2); assay: Induction of CRBN-mediated pLOC-ePL-tagged GSPT1 (unknown origin) degradation in human DF15 cells assessed as minimum protein remaining incubated for 4 hrs by luminescence based beta-galactosidase enzyme fragmentation complementation assay; assay type: cell-based
# [3] = test system: PBMC; assay: Cytotoxicity against PBMC (unknown origin); assay type: cell-based
# [4] = (§1) Antiproliferative activity against lenalidomide-resistant human H929-R10-1 cells incubated for 5 days by CellTiter-Glo assay; assay type: functional; conditions: 120 h
# Outline: (§2)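 H929 R10-1 cells kept in log phase at 37°C, 5% CO₂, and plated at 5000 cells/well. Compounds were added as 10-point duplicate curves starting at 10µM with 1:3 dilutions, in 0.1% DMSO, final volume 40µl. Plates were incubated for 5 days. Viability was read by CellTiter-Glo luminescence after 1 h at room temperature in the dark. IC50 is the mean of ≥3 separate determinations.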
# [5] = molecular target: Adrenergic receptor alpha-1 (Homo sapiens) (UniProt P35348+P25100+P35368); assay: Inhibition of adrenergic receptor alpha1 (unknown origin) at 10 uM relative to control; assay type: protein assay
# [6] = molecular target: D(2) dopamine receptor (Homo sapiens, UniProt P14416); assay: Inhibition of D2S (unknown origin) at 10 uM relative to control
# [7] = Solubility of the compound; assay type: physicochemical
# [8] = Drug metabolism in assay cell medium assessed as compound racemization measured within 24 hrs; assay type: physicochemical
# Outline: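 Compound held in the same cell medium used for the H929 R10-1 antiproliferation assay; enantiomer levels followed by chiral monitoring over 24 h.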
# [9] = molecular target: Protein cereblon/DNA damage-binding protein 1 (Homo sapiens, UniProt Q96SW2); assay: Displacement of Cy5-conjugated CELMoD from N-terminal 6-His tagged CRBN (1 to 442 residues) (unknown origin)/DDB1 (1 to 1140 residues) (unknown origin) incubated for 10 mins by FRET assay; assay type: protein assay
# [10] = species on record: Homo sapiens; assay: Induction of apoptosis in lenalidomide-resistant human H929-R10-1 cells assessed as caspase3 induction at 1 uM measured over 150 hrs by live cell imaging analysis; assay type: functional
# Outline: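 Lenalidomide-refractory H929 R10-1 cells were treated at concentrations from 1 nM to 1 μM. Caspase-3 induction was quantified by live-cell imaging over 150 h.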
# [11] = species on record: Homo sapiens; assay: as §1; assay type: functional; outline: as §2
compound,measurement,setting,value
COc1ccc(N2CCN(Cc3ccc(COc4cccc5c4CN(C4CCC(=O)NC4=O)C5=O)cc3)CC2)cc1 (configuration not stated),EC50,[1],0.5 nM
same,EC50,[2],> 10000 nM
same,Activity,[3],Non-Toxic
same,IC50,[4],7.1 nM
CC(C)C1CCN(Cc2ccc(COc3cccc4c3CN(C3CCC(=O)NC3=O)C4=O)cc2)CC1 (configuration not stated),EC50,[1],0.1 nM
same,inhibition,[5],63%
same,inhibition,[6],94%
same,IC50,[4],1.4 nM
O=C1CCC(N2Cc3c(OCc4ccc(CN5CCN(c6ccc(Cl)cc6Cl)CC5=O)cc4)cccc3C2=O)C(=O)N1 (configuration not stated),EC50,[1],0.6 nM
same,solubility,[7],< 7 µg/mL
same,IC50,[4],6.7 nM
O=C1CCC(N2Cc3c(OCc4ccc(C(=O)N5CCN(c6ccc(F)cc6)CC5)cc4)cccc3C2=O)C(=O)N1 (configuration not stated),EC50,[1],0.3 nM
same,solubility,[7],< 7 µg/mL
same,IC50,[4],3.7 nM
O=C1CC[C@@H](N2Cc3c(OCc4ccc(CN5CCN(c6ccc(F)cc6F)CC5)cc4)cccc3C2=O)C(=O)N1,EC50,[1],0.5 nM
same,Drug metabolism,[8],Metabolite_Detected
same,IC50,[9],1160 nM
same,IC50,[4],4.3 nM
NC(=O)c1ccc(N2CCN(Cc3ccc(COc4cccc5c4CN(C4CCC(=O)NC4=O)C5=O)cc3)CC2)cn1 (configuration not stated),EC50,[1],0.4 nM
same,inhibition,[5],25.2%
same,inhibition,[6],32.9%
same,IC50,[4],3.5 nM
C[C@@]1(N2Cc3c(OCc4ccc(CN5CCN(c6ccc(F)cc6F)CC5)cc4)cccc3C2=O)CCC(=O)NC1=O,EC50,[1],> 100 nM
same,IC50,[9],9620 nM
same,IC50,[4],> 5000 nM
O=C1CCC(N2Cc3c(OCc4ccc(CN5CCC(C(F)(F)F)CC5)cc4)cccc3C2=O)C(=O)N1 (configuration not stated),EC50,[1],0.6 nM
same,inhibition,[5],41.5%
same,inhibition,[6],95.4%
same,IC50,[4],8.3 nM
Nc1cccc2c1CN(C1CCC(=O)NC1=O)C2=O (configuration not stated),Activity,[10],Active
same,Activity,[11],inactive
O=C1CCC(N2Cc3c(OCc4ccc(CN5CCN(c6cccc(F)c6)CC5)cc4)cccc3C2=O)C(=O)N1 (configuration not stated),EC50,[1],0.1 nM
same,EC50,[2],> 10000 nM
same,Activity,[3],Non-Toxic
same,IC50,[4],3.7 nM
O=C1CCC(N2Cc3c(OCc4ccc(CN5CCN(c6ccc(Cl)cc6)CC5)cc4)cccc3C2=O)C(=O)N1 (configuration not stated),EC50,[1],0.1 nM
same,EC50,[2],> 10000 nM
same,Activity,[3],Non-Toxic
same,IC50,[4],3.6 nM
O=C1CCC(N2Cc3c(OCc4ccc(CN5CCN(c6ccc(Cl)cc6Cl)CC5)cc4)cccc3C2=O)C(=O)N1 (configuration not stated),EC50,[1],0.2 nM
same,EC50,[2],> 10000 nM
same,Activity,[3],Non-Toxic
same,IC50,[4],9.2 nM
O=C1CCC(N2Cc3c(OCc4ccc(CN5CCN(c6ccc(F)cc6)CC5)cc4)cccc3C2=O)C(=O)N1 (configuration not stated),EC50,[1],0.1 nM
same,inhibition,[5],100%
same,EC50,[2],> 10000 nM
same,inhibition,[6],94.7%
same,Activity,[3],Non-Toxic
same,IC50,[4],2.8 nM
O=C1CCC(N2Cc3c(OCc4ccc(CN5CCC(F)(F)CC5)cc4)cccc3C2=O)C(=O)N1 (configuration not stated),EC50,[1],0.5 nM
same,IC50,[4],20.5 nM
O=C1CCC(N2Cc3c(OCc4ccc(C(=O)N5CCN(c6ccc(Cl)cc6Cl)CC5)cc4)cccc3C2=O)C(=O)N1 (configuration not stated),EC50,[1],0.1 nM
same,inhibition,[5],74.1%
same,inhibition,[6],5.6%
same,solubility,[7],< 7 µg/mL
same,IC50,[4],3.3 nM
O=C1CCC(N2Cc3c(OCc4ccccc4)cccc3C2=O)C(=O)N1 (configuration not stated),EC50,[1],7.5 nM
same,IC50,[4],> 10000 nM
O=C1CCC(N2Cc3c(OCc4ccc(CN5CCN(c6ccccc6)CC5)cc4)cccc3C2=O)C(=O)N1 (configuration not stated),EC50,[1],0.1 nM
same,EC50,[2],> 10000 nM
same,Activity,[3],Non-Toxic
same,IC50,[4],2.1 nM
O=C1CCC(N2C(=O)c3cccc(OCc4ccc(CN5CCN(c6ccc(F)cc6)CC5)cc4)c3C2=O)C(=O)N1 (configuration not stated),EC50,[1],2.1 nM
same,EC50,[2],> 10000 nM
same,IC50,[9],322 nM
same,IC50,[4],146 nM
O=C1CC[C@H](N2Cc3c(OCc4ccc(CN5CCN(c6ccc(F)cc6F)CC5)cc4)cccc3C2=O)C(=O)N1,EC50,[1],0.1 nM
same,IC50,[9],37 nM
same,IC50,[4],3.8 nM
O=C1CCC(N2Cc3c(OCc4ccc(CN5CCN(c6c(F)cccc6F)CC5)cc4)cccc3C2=O)C(=O)N1 (configuration not stated),EC50,[1],0.3 nM
same,EC50,[2],> 10000 nM
same,Activity,[3],Non-Toxic
same,IC50,[4],4 nM
O=C1CCC(N2Cc3c(OCc4ccc(CN5CCN(c6ccccn6)CC5)cc4)cccc3C2=O)C(=O)N1 (configuration not stated),EC50,[1],0.4 nM
same,inhibition,[5],99%
same,inhibition,[6],98%
same,IC50,[4],4.6 nM
Cc1ccc(NC(=O)NCc2ccc3c(c2)CN(C2CCC(=O)NC2=O)C3=O)cc1Cl (configuration not stated),IC50,[3],> 5000 nM
same,Activity,[11],Active
O=C1CCC(N2C(=O)c3cccc(OCc4ccc(CN5CCN(c6ccc(Cl)cc6Cl)CC5)cc4)c3C2=O)C(=O)N1 (configuration not stated),EC50,[1],3.3 nM
same,EC50,[2],> 10000 nM
same,IC50,[9],877 nM
same,IC50,[4],170 nM
CC1CCN(Cc2ccc(COc3cccc4c3CN(C3CCC(=O)NC3=O)C4=O)cc2)CC1 (configuration not stated),EC50,[1],1 nM
same,inhibition,[5],40.4%
same,inhibition,[6],78.4%
same,IC50,[4],35.1 nM
C[C@]1(N2Cc3c(OCc4ccc(CN5CCN(c6ccc(F)cc6F)CC5)cc4)cccc3C2=O)CCC(=O)NC1=O,EC50,[1],> 10 nM
same,IC50,[9],> 10000 nM
same,IC50,[4],496 nM
N#Cc1cccnc1N1CCN(Cc2ccc(COc3cccc4c3CN(C3CCC(=O)NC3=O)C4=O)cc2)CC1 (configuration not stated),EC50,[1],1 nM
same,inhibition,[5],92.1%
same,inhibition,[6],100%
same,IC50,[4],56 nM
O=C1CCC(N2Cc3c(OCc4ccc(CN5CCN(c6ccc(F)cn6)CC5)cc4)cccc3C2=O)C(=O)N1 (configuration not stated),EC50,[1],0.7 nM
same,inhibition,[5],97.7%
same,inhibition,[6],90.8%
same,IC50,[4],7.4 nM
O=C1CCC(N2Cc3c(OCc4ccc(C(=O)N5CCN(c6ccc(Cl)cc6)CC5)cc4)cccc3C2=O)C(=O)N1 (configuration not stated),EC50,[1],0.1 nM
same,inhibition,[5],33.7%
same,inhibition,[6],7.9%
same,solubility,[7],< 7 µg/mL
same,IC50,[4],6.2 nM
CC(C)N1CCN(Cc2ccc(COc3cccc4c3CN(C3CCC(=O)NC3=O)C4=O)cc2)CC1 (configuration not stated),EC50,[1],0.3 nM
same,IC50,[4],35.1 nM
CN1CCN(Cc2ccc(COc3cccc4c3CN(C3CCC(=O)NC3=O)C4=O)cc2)CC1 (configuration not stated),EC50,[1],3 nM
same,IC50,[4],510 nM
CN1C(=O)CCC(N2Cc3c(OCc4ccc(CN5CCN(c6ccc(F)cc6F)CC5)cc4)cccc3C2=O)C1=O (configuration not stated),EC50,[1],> 10000 nM
same,EC50,[2],> 10000 nM
same,IC50,[9],28000 nM
same,IC50,[4],632 nM
O=C1CCC(N2Cc3c(OCc4ccc(CN5CCN(c6ccccc6F)CC5)cc4)cccc3C2=O)C(=O)N1 (configuration not stated),EC50,[1],0.2 nM
same,EC50,[2],> 10000 nM
same,Activity,[3],Non-Toxic
same,IC50,[4],5 nM
O=C1CCC(N2C(=O)c3cccc(OCc4ccc(CN5CCN(c6ccc(F)cc6F)CC5)cc4)c3C2=O)C(=O)N1 (configuration not stated),EC50,[1],2.4 nM
same,EC50,[2],> 10000 nM
same,IC50,[9],502 nM
same,IC50,[4],159 nM
O=C1CCC(N2Cc3c(NCc4ccc(CN5CCN(c6ccc(F)cc6F)CC5)cc4)cccc3C2=O)C(=O)N1 (configuration not stated),EC50,[1],1.5 nM
same,EC50,[2],> 10000 nM
same,IC50,[9],194 nM
same,IC50,[4],26.3 nM
O=C1CCC(N2Cc3c(OCc4ccc(C(=O)N5CCN(c6ccc(F)cc6F)CC5)cc4)cccc3C2=O)C(=O)N1 (configuration not stated),EC50,[1],0.1 nM
same,inhibition,[5],70.3%
same,inhibition,[6],0.4%
same,solubility,[7],< 7 µg/mL
same,IC50,[4],4.9 nM
CC1(C)CCN(Cc2ccc(COc3cccc4c3CN(C3CCC(=O)NC3=O)C4=O)cc2)CC1 (configuration not stated),EC50,[1],0.3 nM
same,inhibition,[5],21.5%
same,inhibition,[6],66%
same,IC50,[4],9.9 nM
